Source: ChEMBL document CHEMBL4765452, “Discovery of (E)-N-(4-methyl-5-(3-(2-(pyridin-2-yl)vinyl)-1H-indazol-6-yl)thiazol-2-yl)-2-(4-methylpiperazin-1-yl)acetamide (IHMT-TRK-284) as a novel orally available type II TRK kinase inhibitor capable of overcoming multiple resistant mutants” (Eur J Med Chem, 2020)

Assays:
[1] = molecular target: High affinity nerve growth factor receptor (Homo sapiens, UniProt P04629); experiment: Inhibition of wild type TEL fused TRKA (unknown origin) transfected in mouse BAF3 cells assessed as growth inhibition after 72 hrs by CCK8 assay; type: cell-based
[2] = molecular target: VEGFR2 (vascular endothelial growth factor receptor 2), wild type, TEL fusion (Homo sapiens, UniProt P35968); experiment: Inhibition of wild type TEL fused VEGFR2 (unknown origin) transfected in mouse BAF3 cells assessed as growth inhibition after 72 hrs by CCK8 assay; type: cell-based; conditions: mouse BaF3 cells transfected with wild type TEL-fused VEGFR2
[3] = Antiproliferative activity in mouse BAF3 cells assessed as growth inhibition after 72 hrs by CCK8 assay; type: cell-based
Summary of the method: (§1)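 TEL- or LMNA-fusion isogenic BaF3 lines grown in RPMI 1640 with 10% FBS and 1% penicillin/streptomycin at 37 °C, 5% CO₂; suspension cells collected by spinning at 800 rpm for 4 min before use; growth inhibition scored as GI₅₀.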

[4] = test system: High affinity nerve growth factor receptor (Homo sapiens), P04629 [G667C]; experiment: Inhibition of LMNA fused TRKA G667C mutant (unknown origin) transfected in mouse BAF3 cells assessed as growth inhibition after 72 hrs by CCK8 assay; type: cell-based; summary of the method: as §1
BaF3 [5] = experiment: Antitumor activity against mouse BAF3 cells harboring TEL fused TRKC allografted in nude mouse assessed as tumor growth inhibition at 80 mg/kg, po administered once daily for 10 days relative to control; type: functional; conditions: 240 h, time 10 day, read-out: TGI
Summary of the method: (§2)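 Nu/nu mice given 1 million BaF3 cells (TEL-TRKA, TEL-TRKB, TEL-TRKC, LMNA-TRKA-F589L or LMNA-TRKA-G667S) in DMEM, 1:1 with matrigel, injected subcutaneously into the right flank; oral gavage began at 200–400 mm³, 5 mice per group, compound in 0.5% methylcellulose/0.4% Tween 80 in ddH₂O, 10 days; tumor volume [(W²×L)/2] and body weight recorded daily; TGI versus vehicle.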

BaF3 [6] = experiment: Antitumor activity against mouse BAF3 cells harboring TEL fused TRKA allografted in nude mouse assessed as tumor growth inhibition at 80 mg/kg, po administered once daily for 10 days relative to control; type: functional; conditions: 240 h, time 10 day, read-out: TGI; summary of the method: as §2
[7] = Antitumor activity against human […] cells xenografted in nude mouse assessed as tumor growth inhibition at 80 mg/kg, po administered once daily for 10 days relative to control; type: functional; conditions: KM12-Luc, 240 h, time 10 day, read-out: TGI
Summary of the method: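 Nu/nu mice given 5 million KM-12-LUC cells in DMEM, 1:1 with matrigel, injected subcutaneously into the right flank; oral gavage started at tumor size 150–200 mm³, 5 mice per group, compound in 0.5% methylcellulose/0.4% Tween 80 in ddH₂O; body weight and tumor volume [(W²×L)/2] measured daily; TGI versus vehicle.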

BaF3 [8] = experiment: Inhibition of LMNA fused TRKA F589L mutant (unknown origin) transfected in mouse BAF3 cells assessed as growth inhibition after 72 hrs by CCK8 assay; type: cell-based; conditions: Homo sapiens; summary of the method: as §1
BaF3 [9] = experiment: Inhibition of LMNA fused TRKA G667S mutant (unknown origin) transfected in mouse BAF3 cells assessed as growth inhibition after 72 hrs by CCK8 assay; type: cell-based; conditions: Homo sapiens
[10] = Antiproliferative activity against human KM-12-LUC cells harboring […] fused TRKA assessed as growth inhibition after 72 hrs by CCK8 assay; type: functional; conditions: KM12-Luc
Summary of the method: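 KM-12-LUC cells seeded at 3 × 10⁴ cells/mL, incubated overnight at 37 °C, 5% CO₂, then medium replaced with fresh medium containing a range of compound concentrations for 72 h; viability read by CCK-8 absorbance at 450 nm, normalized to DMSO control, GI₅₀ from curve fitting.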

BaF3 [11] = experiment: Inhibition of LMNA fused TRKA V573M mutant (unknown origin) transfected in mouse BAF3 cells assessed as growth inhibition after 72 hrs by CCK8 assay; type: cell-based; conditions: Homo sapiens

VEGFR2 (vascular endothelial growth factor receptor 2), wild type, TEL fusion, sequence (P35968 whole entry, the tested form may be a part): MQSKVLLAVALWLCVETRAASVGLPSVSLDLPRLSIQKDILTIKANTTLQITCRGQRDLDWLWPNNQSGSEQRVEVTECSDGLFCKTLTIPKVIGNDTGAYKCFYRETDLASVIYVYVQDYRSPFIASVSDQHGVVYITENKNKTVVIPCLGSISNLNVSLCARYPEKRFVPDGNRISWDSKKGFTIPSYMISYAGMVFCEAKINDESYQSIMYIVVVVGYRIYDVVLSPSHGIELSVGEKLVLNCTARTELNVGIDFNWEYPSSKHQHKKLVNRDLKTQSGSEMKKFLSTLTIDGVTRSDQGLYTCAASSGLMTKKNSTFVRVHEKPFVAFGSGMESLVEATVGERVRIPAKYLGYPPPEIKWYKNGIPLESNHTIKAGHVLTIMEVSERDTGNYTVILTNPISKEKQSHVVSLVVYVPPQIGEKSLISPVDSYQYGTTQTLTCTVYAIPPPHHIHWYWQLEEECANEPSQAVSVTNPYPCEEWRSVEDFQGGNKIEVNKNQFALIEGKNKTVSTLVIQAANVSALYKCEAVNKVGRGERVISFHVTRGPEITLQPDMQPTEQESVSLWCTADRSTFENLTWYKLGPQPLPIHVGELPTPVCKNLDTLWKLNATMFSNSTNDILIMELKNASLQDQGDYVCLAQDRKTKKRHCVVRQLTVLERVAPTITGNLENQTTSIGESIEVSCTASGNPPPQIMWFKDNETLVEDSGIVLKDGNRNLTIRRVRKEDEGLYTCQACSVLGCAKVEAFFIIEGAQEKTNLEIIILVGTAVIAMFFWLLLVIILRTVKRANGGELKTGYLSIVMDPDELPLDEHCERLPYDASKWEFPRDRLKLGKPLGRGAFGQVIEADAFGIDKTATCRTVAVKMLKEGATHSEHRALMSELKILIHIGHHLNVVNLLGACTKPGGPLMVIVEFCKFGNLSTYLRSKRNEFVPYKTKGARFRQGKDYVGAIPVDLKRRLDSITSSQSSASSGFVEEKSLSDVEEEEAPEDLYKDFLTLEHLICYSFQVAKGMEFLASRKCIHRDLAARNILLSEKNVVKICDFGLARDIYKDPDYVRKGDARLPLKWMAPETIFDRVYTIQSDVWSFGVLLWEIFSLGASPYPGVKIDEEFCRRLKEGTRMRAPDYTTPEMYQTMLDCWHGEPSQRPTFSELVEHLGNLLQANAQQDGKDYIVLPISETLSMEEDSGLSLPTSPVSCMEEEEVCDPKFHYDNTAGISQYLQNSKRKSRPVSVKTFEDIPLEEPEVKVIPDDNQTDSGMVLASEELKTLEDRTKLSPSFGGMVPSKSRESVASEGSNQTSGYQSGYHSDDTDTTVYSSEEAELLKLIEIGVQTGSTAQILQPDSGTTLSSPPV
High affinity nerve growth factor receptor, sequence (P04629 33-796 limits assumed): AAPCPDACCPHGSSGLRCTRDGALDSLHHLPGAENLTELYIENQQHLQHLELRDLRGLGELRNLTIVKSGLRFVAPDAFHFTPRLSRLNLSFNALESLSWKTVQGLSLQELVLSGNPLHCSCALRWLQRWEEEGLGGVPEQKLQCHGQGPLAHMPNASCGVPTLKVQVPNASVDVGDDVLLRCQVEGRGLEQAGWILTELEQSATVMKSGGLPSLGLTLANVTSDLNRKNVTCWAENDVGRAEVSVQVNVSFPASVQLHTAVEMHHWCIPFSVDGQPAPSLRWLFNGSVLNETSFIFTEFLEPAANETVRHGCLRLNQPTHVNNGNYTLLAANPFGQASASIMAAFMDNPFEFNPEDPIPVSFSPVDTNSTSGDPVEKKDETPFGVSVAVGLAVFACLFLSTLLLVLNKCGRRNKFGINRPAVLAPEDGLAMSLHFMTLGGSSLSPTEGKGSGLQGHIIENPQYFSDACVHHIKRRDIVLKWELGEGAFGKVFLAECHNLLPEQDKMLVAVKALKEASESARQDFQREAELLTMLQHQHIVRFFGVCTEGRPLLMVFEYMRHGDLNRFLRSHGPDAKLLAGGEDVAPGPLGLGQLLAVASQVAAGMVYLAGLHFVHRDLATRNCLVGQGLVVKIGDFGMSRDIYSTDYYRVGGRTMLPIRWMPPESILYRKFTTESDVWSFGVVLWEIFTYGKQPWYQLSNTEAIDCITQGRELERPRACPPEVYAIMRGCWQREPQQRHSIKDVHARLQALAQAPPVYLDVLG
High affinity nerve growth factor receptor (Homo sapiens), P04629 [G667C], sequence (P04629 whole entry G667C, looked up, the tested form may be a part): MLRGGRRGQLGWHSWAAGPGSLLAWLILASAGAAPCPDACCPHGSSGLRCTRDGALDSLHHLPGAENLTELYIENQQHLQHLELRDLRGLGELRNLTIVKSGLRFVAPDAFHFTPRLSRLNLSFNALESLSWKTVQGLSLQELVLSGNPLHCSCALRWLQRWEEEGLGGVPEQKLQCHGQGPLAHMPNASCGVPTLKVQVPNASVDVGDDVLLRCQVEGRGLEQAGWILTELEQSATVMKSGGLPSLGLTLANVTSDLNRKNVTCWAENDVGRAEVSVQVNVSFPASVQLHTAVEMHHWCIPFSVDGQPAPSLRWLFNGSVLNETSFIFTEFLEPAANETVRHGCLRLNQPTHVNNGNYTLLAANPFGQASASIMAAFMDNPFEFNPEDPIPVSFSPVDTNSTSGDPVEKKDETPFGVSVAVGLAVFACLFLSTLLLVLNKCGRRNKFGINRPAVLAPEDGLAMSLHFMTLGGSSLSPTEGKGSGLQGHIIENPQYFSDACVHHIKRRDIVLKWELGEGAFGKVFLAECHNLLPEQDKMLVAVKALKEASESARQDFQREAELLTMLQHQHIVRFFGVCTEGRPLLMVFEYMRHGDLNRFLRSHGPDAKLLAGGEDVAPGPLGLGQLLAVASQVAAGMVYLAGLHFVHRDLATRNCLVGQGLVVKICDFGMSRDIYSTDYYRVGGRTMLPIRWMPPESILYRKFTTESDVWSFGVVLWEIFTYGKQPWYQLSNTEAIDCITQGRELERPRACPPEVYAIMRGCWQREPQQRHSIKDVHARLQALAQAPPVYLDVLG

Row | GI50 [1] [nM] | Structure (SMILES) | GI50 at 72 h [2] [nM] | GI50 at 72 h [3] [nM] | other results
1 | 3 | Cc1nc(NC(=O)c2cccc(C(F)(F)F)c2)sc1-c1ccc2c(/C=C/c3ccccn3)n[nH]c2c1 | 5 | > 10000 | –
2 | 3 | Cc1nc(NC(=O)Nc2cccc(C(F)(F)F)c2)sc1-c1ccc2c(/C=C/c3ccccn3)n[nH]c2c1 | 4 | 105 | –
3 | 300 | Cc1nc(NC(=O)CC2CCCNC2)sc1-c1ccc2c(/C=C/c3ccccn3)n[nH]c2c1 (stereo not given) | 1930 | 8350 | –
4 | 145 | Cc1nc(NC(=O)C2CCNCC2)sc1-c1ccc2c(/C=C/c3ccccn3)n[nH]c2c1 | 3050 | 8710 | –
5 | 920 | CN1CCN(Cc2ccc(C(=O)Nc3cccc(Sc4ccc5c(/C=C/c6ccccn6)n[nH]c5c4)c3)cc2C(F)(F)F)CC1 | 13 | 1260 | –
6 | 33 | Cc1nc(NC(=O)Cc2cccc3ccccc23)sc1-c1ccc2c(/C=C/c3ccccn3)n[nH]c2c1 | 15 | 3690 | –
7 | 68 | Cc1nc(NC(=O)C(N)Cc2ccccc2)sc1-c1ccc2c(/C=C/c3ccccn3)n[nH]c2c1 (stereo not given) | 97 | 708 | –
8 | 2 | Cc1nc(NC(=O)Cc2cccc(Cl)c2)sc1-c1ccc2c(/C=C/c3ccccn3)n[nH]c2c1 | 10 | 4100 | –
9 | 116 | Cc1nc(NC(=O)CC2CCNCC2)sc1-c1ccc2c(/C=C/c3ccccn3)n[nH]c2c1 | 982 | > 10000 | –
10 | 62 | CN1CCN(Cc2ccc(NC(=O)Nc3cccc(Sc4ccc5c(/C=C/c6ccccn6)n[nH]c5c4)c3)cc2C(F)(F)F)CC1 | 15 | 3090 | –
11 | 32 | Cc1nc(NC(=O)CC2CCN(C)CC2)sc1-c1ccc2c(/C=C/c3ccccn3)n[nH]c2c1 | 570 | 1560 | –
12 | 18 | Cc1nc(NC(=O)CN2CCN(CCO)CC2)sc1-c1ccc2c(/C=C/c3ccccn3)n[nH]c2c1 | 81 | 1020 | –
13 | 40 | COc1ccc(CC(=O)Nc2nc(C)c(-c3ccc4c(/C=C/c5ccccn5)n[nH]c4c3)s2)cc1OC | 19 | 4870 | –
14 | 2 | Cc1nc(NC(=O)Cc2cccc(C(F)(F)F)c2)sc1-c1ccc2c(/C=C/c3ccccn3)n[nH]c2c1 | 13 | 2310 | –
15 | 13 | CSCCC(N)C(=O)Nc1nc(C)c(-c2ccc3c(/C=C/c4ccccn4)n[nH]c3c2)s1 (stereo not given) | 101 | 594 | –
16 | 35 | COCCOCC(=O)Nc1nc(C)c(-c2ccc3c(/C=C/c4ccccn4)n[nH]c3c2)s1 | 1780 | 1070 | –
17 | 251 | Cc1nc(NC(=O)C(C)C)sc1-c1ccc2c(/C=C/c3ccccn3)n[nH]c2c1 | 181 | 1580 | –
18 | 4310 | CC(=O)Nc1nc(C)c(-c2ccc3c(/C=C/c4ccccn4)n[nH]c3c2)s1 | 301 | 5240 | –
19 | 8 | Cc1nc(NC(=O)c2ccc(CN3CCN(C)CC3)cc2)sc1-c1ccc2c(/C=C/c3ccccn3)n[nH]c2c1 | 12 | 1460 | –
20 | 89 | Cc1nc(NC(=O)C2CCN(C)CC2)sc1-c1ccc2c(/C=C/c3ccccn3)n[nH]c2c1 | 2040 | 2510 | –

Second part, the molecule before the results:

Row | Structure (SMILES) | GI50 [1] [nM] | GI50 at 72 h [2] [nM] | GI50 at 72 h [3] [nM] | other results
21 | Cc1n[nH]c2cc(SCCC(=O)Nc3ccc(CN4CCN(C)CC4)c(C(F)(F)F)c3)ccc12 | 729 | 9 | – | –
22 | CN1CCN(Cc2ccc(NC(=O)CCSc3ccc4c(/C=C/c5cnccn5)n[nH]c4c3)cc2C(F)(F)F)CC1 | 88 | 2 | 1640 | –
23 | CN1CCN(Cc2ccc(NC(=O)CCSc3ccc4c(/C=C/c5ccccn5)n[nH]c4c3)cc2C(F)(F)F)CC1 | 63 | 2 | – | –
24 | Cc1nc(NC(=O)CN2CCN(C)CC2)sc1-c1ccc2c(-c3cnc(N)nc3)n[nH]c2c1 | 752 | 5630 | > 10000 | –
25 | Cc1nc(NC(=O)CN2CCN(C)CC2)sc1-c1ccc2c(-c3cncc(F)c3)n[nH]c2c1 | 54 | 1800 | 1690 | –
26 | CN1CCN(Cc2ccc(NC(=O)CCSc3ccc4c(/C=C/c5ccncc5)n[nH]c4c3)cc2C(F)(F)F)CC1 | 18 | 2 | 543 | –
27 | Cc1nc(NC(=O)CN2CCN(C)CC2)sc1-c1ccc2c(-c3cccc(F)c3)n[nH]c2c1 | > 10000 | 1710 | 1740 | –
28 | CN1CCN(Cc2ccc(NC(=O)CCSc3ccc4c(-c5ccncc5)n[nH]c4c3)cc2C(F)(F)F)CC1 | 448 | 1 | – | –
29 | Cc1nc(NC(=O)CN2CCN(C)CC2)sc1-c1ccc2c(-c3ccn(C)n3)n[nH]c2c1 | 73 | 351 | 1530 | –
30 | CN1CCN(Cc2ccc(C(=O)NCCCSc3ccc4c(/C=C/c5ccccn5)n[nH]c4c3)cc2C(F)(F)F)CC1 | 370 | 1 | – | –
31 | Cc1ccc(-c2n[nH]c3cc(SCCC(=O)Nc4ccc(CN5CCN(C)CC5)c(C(F)(F)F)c4)ccc23)cn1 | 516 | 1 | – | –
32 | O=C(Nc1cnn2ccc(N3CCC[C@@H]3c3cc(F)ccc3F)nc12)N1CC[C@H](O)C1 [LAROTRECTINIB] | – | – | > 10000 | GI50 [4]: 602 nM; inhibition in vivo at 80 mg/kg/day (BaF3 [5]): 33.8%; inhibition in vivo at 80 mg/kg/day (BaF3 [6]): 38.5%; inhibition in vivo at 80 mg/kg/day [7]: 78.9%; GI50 (BaF3 [8]): 102 nM; GI50 (BaF3 [9]): 148 nM; GI50 [10]: 11 nM; GI50 (BaF3 [11]): 258 nM
33 | CN1CCN(Cc2ccc(NC(=O)NCCSc3ccc4c(/C=C/c5ccccn5)n[nH]c4c3)cc2C(F)(F)F)CC1 | 646 | 42 | – | –
34 | Cc1nc(NC(=O)CN2CCN(C)CC2)sc1-c1ccc2c(-c3cccnc3)n[nH]c2c1 | 251 | 2630 | 5130 | –
35 | CN1CCN(Cc2ccc(NC(=O)CCSc3ccc4c(-c5cccnc5)n[nH]c4c3)cc2C(F)(F)F)CC1 | 736 | 9 | – | –
36 | CN1CCN(Cc2ccc(NC(=O)CC(=O)Nc3ccc4c(/C=C/c5ccccn5)n[nH]c4c3)cc2C(F)(F)F)CC1 | 248 | 4 | 2500 | –
37 | CN1CCN(Cc2ccc(C(=O)NCCSc3ccc4c(/C=C/c5ccccn5)n[nH]c4c3)cc2C(F)(F)F)CC1 | 370 | 41 | 4400 | –
